{"source": "ChEMBL document CHEMBL5154719", "about": "“Probing Embryonic Development Enables the Discovery of Unique Small-Molecule Bone Morphogenetic Protein Potentiators” (J Med Chem, 2022)", "key": {"Embryonic stem cell [1]": {"tested_on": "Embryonic stem cell", "experiment": "Induction of cardiac differentiation in mouse ESC transfected with Myh6-GFP treated for 48 hrs and measured after 4 to 6 days by imaging analysis", "format": "functional, cell-based", "conditions": "time 4-6 day"}, "SAOS-2": {"tested_on": "SAOS-2", "experiment": "Induction of osteoblastic mineralization in human SAOS-2 cells at 25 nM followed by BMP-4 addition measured after 11 days of osteogenic differentiation", "format": "functional, cell-based", "conditions": "time 11.0 day", "how_it_was_run": "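SaOS-2 cells, 8×10³ cells/well, in osteogenic medium (10 mM β-glycerophosphate, 0.2 mM ascorbic acid, 10 nM dexamethasone) with 2 ng/mL BMP-4 or BMP-2 for 11 days. Medium and compound changed every 3 days; ascorbate refreshed daily; DMSO 0.01% vehicle. Mineralization by von Kossa staining; stained area quantified from at least four images per condition at 100× magnification.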"}, "C2C12 [2]": {"tested_on": "C2C12", "experiment": "Potentiation of BMP receptor in BMP-4 stimulated mouse C2C12 cells assessed as decrease in cytoplasmic Smad2 level preincubated for 24 hrs followed by BMP-4 stimulation and measured after 30 mins in presence of […]/BMP by Western blot analysis", "format": "cell-based", "conditions": "filed as activator, time 24.5 hrs", "how_it_was_run": "(§1)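 C2C12 cells exposed to compound with TGFβ-2 (10 ng/mL) for 24 h; for nuclear readout, a further 30 min BMP-4 at 2 ng/mL. Cytoplasmic and nuclear fractions isolated in HEPES buffers, pH 7.5, with phosphatase and protease inhibitors. Smads detected by Western blot, luminescence normalized to total protein per lane (trichloroethanol stain), then to DMSO.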"}, "C2C12 [3]": {"tested_on": "C2C12", "experiment": "Potentiation of BMP receptor in mouse C2C12 cells assessed as decrease in cytoplasmic Smad2 level incubated for 24 hrs in presence of […]/BMP by Western blot analysis", "format": "cell-based", "conditions": "filed as activator", "how_it_was_run": "as §1"}, "C2C12 [4]": {"tested_on": "C2C12", "experiment": "Induction of BMP-dependent osteogenesis in mouse C2C12 cells incubated for 72 hrs", "format": "functional, cell-based", "how_it_was_run": "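C2C12 myoblasts, 2000 cells/well in DMEM with 6% heat-inactivated FBS, grown 16 h; compounds added in triplicate, then BMP-4 at 7.5 ng/mL; 72 h. ALP activity read by luminescence after lysis with CDP-Star substrate, 1 h at room temperature in the dark. Activity with 7.5 ng/mL BMP-4 in DMSO set to 100%. EC50 by curve fitting.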"}, "[5]": {"experiment": "Inhibition of DMH-1 induced cardiogenesis in mouse ESC transfected with Myh6-GFP", "format": "functional, cell-based", "conditions": "embryonic stem cell", "how_it_was_run": "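mESC-Myh6-GFP, 500 cells/well on gelatine, LIF-free medium from day 0. On day 3, compounds added (triplicates for IC50) with DMH-1 at 0.5 μM final, 0.2% DMSO, 6% FBS; 24 h. Medium then changed, refreshed days 7 and 9. Day 11: PFA fixation, DAPI stain, automated imaging of GFP intensity and cell count, normalized to DMH-1. Cell count below 70% of DMH-1 flagged as cytotoxic.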"}, "C2C12 [6]": {"tested_on": "C2C12", "experiment": "[…] of osteoblastogenesis in mouse C2C12 cells assessed as upregulation of Runx2 gene expression in presence of BMP4 at 1 uM measured after 72 hrs", "format": "functional, cell-based", "how_it_was_run": "(§2)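 C2C12 cells plated at 1 × 10⁵ cells/well and treated with compound (1 μM) plus BMP-4 (7.5 ng/mL) or DMSO for 72 h. RNA isolated and transcripts quantified by qRT-PCR using the ΔΔCp method. Mean of triplicates ± SD, normalized to DMSO.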"}, "C2C12 [7]": {"tested_on": "C2C12", "experiment": "[…] of osteoblastogenesis in mouse C2C12 cells assessed as upregulation of Alp gene expression in presence of BMP4 at 1 uM measured after 72 hrs", "format": "functional, cell-based", "how_it_was_run": "as §2"}, "C2C12 [8]": {"tested_on": "C2C12", "experiment": "[…] of osteoblastogenesis in mouse C2C12 cells assessed as upregulation of Ocn gene expression in presence of BMP4 at 1 uM measured after 72 hrs", "format": "functional, cell-based", "how_it_was_run": "as §2"}, "C2C12 [9]": {"tested_on": "C2C12", "experiment": "[…] of osteoblastogenesis in mouse C2C12 cells assessed as upregulation of Opn gene expression in presence of BMP4 at 1 uM measured after 72 hrs", "format": "functional, cell-based", "how_it_was_run": "as §2"}, "C2C12 [10]": {"tested_on": "C2C12", "experiment": "[…] of osteoblastogenesis in mouse C2C12 cells assessed as upregulation of Col1a1 gene expression in presence of BMP4 at 1 uM measured after 72 hrs", "format": "functional, cell-based", "how_it_was_run": "as §2"}, "C2C12 [11]": {"tested_on": "C2C12", "experiment": "[…] of osteoblastogenesis in mouse C2C12 cells assessed as upregulation of Osx gene expression in presence of BMP4 at 1 uM measured after 72 hrs", "format": "functional, cell-based", "how_it_was_run": "as §2"}, "C2C12 [12]": {"tested_on": "C2C12", "experiment": "Potentiation of BMP receptor in mouse C2C12 cells assessed as increase in Id1 gene expression level incubated for 24 hrs by qRT-PCR analysis", "conditions": "filed as activator"}, "C2C12 [13]": {"tested_on": "C2C12", "experiment": "Potentiation of BMP receptor in mouse C2C12 cells assessed as increase in Id2 gene expression level incubated for 24 hrs by qRT-PCR analysis", "conditions": "filed as activator"}, "[14]": {"target": "Glycogen synthase kinase-3 beta (Homo sapiens, UniProt P49841)", "sequence (P49841 whole entry)": "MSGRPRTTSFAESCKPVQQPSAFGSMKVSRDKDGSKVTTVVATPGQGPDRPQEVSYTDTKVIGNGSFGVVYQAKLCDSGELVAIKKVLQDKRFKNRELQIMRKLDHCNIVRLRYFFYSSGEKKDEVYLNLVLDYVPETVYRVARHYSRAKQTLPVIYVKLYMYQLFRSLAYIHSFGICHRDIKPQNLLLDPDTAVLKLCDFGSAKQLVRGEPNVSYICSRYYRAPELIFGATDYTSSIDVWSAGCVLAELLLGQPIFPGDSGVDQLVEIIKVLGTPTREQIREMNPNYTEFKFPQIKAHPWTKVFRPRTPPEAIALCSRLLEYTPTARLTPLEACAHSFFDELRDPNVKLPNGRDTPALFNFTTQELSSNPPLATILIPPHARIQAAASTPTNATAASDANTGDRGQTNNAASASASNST", "experiment": "Inhibition of GSK3beta (unknown origin)"}, "[15]": {"experiment": "Induction of alkaline phosphatase activation in mouse C2C12 cells assessed as fold increase incubated in presence of 50 ng/ml BMP4 at 1 uM relative to BMP4 alone", "format": "functional"}, "Embryonic stem cell [16]": {"tested_on": "Embryonic stem cell", "experiment": "Induction of cardiac differentiation in mouse ESC transfected with Myh6-GFP treated for 48 hrs and measured after 3 to 6 days by imaging analysis", "format": "functional, cell-based", "conditions": "time 3-6 day", "how_it_was_run": "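mESC-Myh6-GFP seeded on 0.1% gelatine at 500 cells/well in LIF-free medium to differentiate spontaneously (day 0). Inhibitors given dose-dependently for 48 h over the stated day windows. Medium later changed to complete LIF-free medium. On day 11, cells PFA-fixed and DAPI-stained. GFP+ cardiomyocytes quantified by high-content imaging, normalized to DMSO; mean ± SEM.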"}}, "note": "Calls of active or inactive are those of the source. The rule behind the calls is not given here.", "data": [{"smiles": "NC(=O)c1ccc(-c2nc(-c3ccccn3)c(-c3ccc4c(c3)OCO4)[nH]2)cc1", "values": [{"measurement": "Activity", "setting": "Embryonic stem cell [1]", "result": "Active"}]}, {"smiles": "O=c1c(-c2ccc(C(F)(F)F)cc2)c(-n2cncn2)oc2ccccc12", "values": [{"measurement": "Activity", "setting": "SAOS-2", "result": "Active"}, {"measurement": "Activity", "setting": "C2C12 [2]", "result": "Active"}, {"measurement": "Activity", "setting": "C2C12 [3]", "result": "Active"}, {"measurement": "Activity", "setting": "C2C12 [4]", "result": "Active"}, {"measurement": "IC50", "setting": "[5]", "result": 0.2, "unit": "µM"}, {"measurement": "Activity", "setting": "C2C12 [6]", "result": "Active"}, {"measurement": "Activity", "setting": "C2C12 [7]", "result": "Active"}, {"measurement": "Activity", "setting": "C2C12 [8]", "result": "Active"}, {"measurement": "Activity", "setting": "C2C12 [9]", "result": "Active"}, {"measurement": "Activity", "setting": "C2C12 [10]", "result": "Active"}, {"measurement": "Activity", "setting": "C2C12 [11]", "result": "Active"}, {"measurement": "Activity", "setting": "C2C12 [12]", "result": "Active"}, {"measurement": "Activity", "setting": "C2C12 [13]", "result": "Active"}]}, {"smiles": "Cc1cc(Nc2cc(Cl)nc(Oc3ccc([N+](=O)[O-])cc3)n2)n[nH]1", "values": [{"measurement": "Activity", "setting": "C2C12 [4]", "result": "Active"}, {"measurement": "IC50", "setting": "[5]", "result": 0.2, "unit": "µM"}, {"measurement": "IC50", "setting": "[14]", "result": 0.002, "unit": "µM"}, {"measurement": "fold change (FC)", "setting": "[15]", "result": 2}]}, {"smiles": "c1cc(-c2cnn3cc(-c4ccc(OCCN5CCCCC5)cc4)cnc23)ccn1", "values": [{"measurement": "Activity", "setting": "Embryonic stem cell [16]", "result": "Active"}]}]}
